Reference: ChEMBL document CHEMBL3352303, “Characterization of TRIF selectivity in the AGP class of lipid A mimetics: role of secondary lipid chains” (Bioorg Med Chem Lett, 2015)

Target: Toll-like receptor 4/MD-2 (Homo sapiens, UniProt O00206+Q9Y6Y9)
Experiment: Activation of TLR4/MD2 (unknown origin) expressed in HEK293 cells co-expressing CD14 assessed as induction of MyD88-dependent NF-kappaB activity after 24 hrs by NF-kappaB SEAP reporter gene assay
Format: cell-based
Settings: hek293, 24 h
Method in brief: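 HEK293 cells stably transfected with human TLR4, MD-2, CD14 and an NF-κB-inducible promoter driving secreted embryonic alkaline phosphatase (SEAP). Compounds formulated at 2 mg/mL in 2% aq. glycerol (stock), applied as a dose response for 24 h. Read-out was relative SEAP activity in cell culture supernatants.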

Chain of Toll-like receptor 4/MD-2 (O00206 whole entry): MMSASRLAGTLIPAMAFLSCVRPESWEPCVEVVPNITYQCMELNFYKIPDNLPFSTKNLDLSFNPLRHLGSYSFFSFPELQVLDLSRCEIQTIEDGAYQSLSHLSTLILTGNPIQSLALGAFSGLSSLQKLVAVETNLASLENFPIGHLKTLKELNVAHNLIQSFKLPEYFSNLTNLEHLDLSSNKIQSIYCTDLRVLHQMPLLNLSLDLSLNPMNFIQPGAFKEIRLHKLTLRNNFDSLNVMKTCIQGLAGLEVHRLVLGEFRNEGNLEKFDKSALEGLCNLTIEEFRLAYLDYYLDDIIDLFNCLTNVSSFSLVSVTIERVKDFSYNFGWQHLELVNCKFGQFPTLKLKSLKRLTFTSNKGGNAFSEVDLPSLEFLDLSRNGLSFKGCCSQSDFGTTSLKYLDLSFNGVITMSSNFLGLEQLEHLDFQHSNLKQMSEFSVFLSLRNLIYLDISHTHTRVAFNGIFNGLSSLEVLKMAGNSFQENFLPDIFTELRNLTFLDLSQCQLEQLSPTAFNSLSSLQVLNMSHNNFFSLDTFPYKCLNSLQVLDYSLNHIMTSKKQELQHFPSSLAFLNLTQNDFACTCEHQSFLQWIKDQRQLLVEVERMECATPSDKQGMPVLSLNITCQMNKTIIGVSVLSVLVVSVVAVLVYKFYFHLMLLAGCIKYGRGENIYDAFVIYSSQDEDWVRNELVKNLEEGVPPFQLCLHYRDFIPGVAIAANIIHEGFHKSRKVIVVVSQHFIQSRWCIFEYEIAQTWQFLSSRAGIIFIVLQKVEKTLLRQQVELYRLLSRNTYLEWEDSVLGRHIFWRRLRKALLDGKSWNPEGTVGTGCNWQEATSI
Chain of Toll-like receptor 4/MD-2 (Q9Y6Y9 whole entry): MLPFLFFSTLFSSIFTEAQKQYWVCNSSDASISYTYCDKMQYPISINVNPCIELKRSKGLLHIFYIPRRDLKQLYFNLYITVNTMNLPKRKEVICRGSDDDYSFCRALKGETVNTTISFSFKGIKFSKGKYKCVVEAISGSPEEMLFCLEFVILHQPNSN

For `CCCCCCCCCCCCCC(=O)O[C@H](CCCCCCCCCCC)CC(=O)N[C@H]1[C@H](OC[C@H](NC(=O)C[C@@H](CCCCCCCCCCC)OC(=O)CCCCCCCCCCCCC)C(=O)O)O[C@H](CO)[C@@H](OP(=O)(O)O)[C@@H]1OC(=O)C[C@@H](CCCCCCCCCCC)OC(=O)CCCCCCCCCCCCC`, the Activity was “Non-toxic”.

For `CCCCCCCCCCC[C@H](CC(=O)N[C@H]1[C@H](OC[C@@H](NC(=O)C[C@@H](CCCCCCCCCCC)OC(=O)CCCCCCCCC)C(=O)O)O[C@H](CO)[C@@H](OP(=O)(O)O)[C@@H]1OC(=O)C[C@@H](CCCCCCCCCCC)OC(=O)CCCCCCCCC)OC(=O)CCCCCCCCC`, the Activity was “Toxic”.

With `CCCCCCCCCCC[C@H](CC(=O)N[C@H]1[C@H](OC[C@@H](NC(=O)C[C@@H](CCCCCCCCCCC)OCCCCCCCCCC)C(=O)O)O[C@H](CO)[C@@H](OP(=O)(O)O)[C@@H]1OC(=O)C[C@@H](CCCCCCCCCCC)OCCCCCCCCCC)OCCCCCCCCCC` the Activity was “Non-toxic”.

In the case of `CCCCCCCCCCC[C@H](CC(=O)O[C@@H]1[C@@H](NC(=O)C[C@@H](CCCCCCCCCCC)OC(=O)CCCCCCCCC)[C@H](OC[C@@H](NC(=O)C[C@@H](CCCCCCCCCCC)OC(=O)CCCCCCCCC)C(=O)O)O[C@H](CO)[C@H]1OP(=O)(O)O)OCCCCCCCCCC`, the Activity is reported as “Toxic”.

With `CCCCCCCCCCC[C@H](CC(=O)N[C@H]1[C@H](OC[C@@H](NC(=O)C[C@@H](CCCCCCCCCCC)OC(=O)CCCCCCCCC)C(=O)O)O[C@H](CO)[C@@H](OP(=O)(O)O)[C@@H]1OC(=O)C[C@@H](CCCCCCCCCCC)OC(=O)CCCCCCCCC)OCCCCCCCCCC` the Activity was “Non-toxic”.

In the case of `CCCCCCCCCCC[C@H](CC(=O)N[C@H](CO[C@@H]1O[C@H](CO)[C@@H](OP(=O)(O)O)[C@H](OC(=O)C[C@@H](CCCCCCCCCCC)OC(=O)CCCCCCCCC)[C@H]1NC(=O)C[C@@H](CCCCCCCCCCC)OC(=O)CCCCCCCCC)C(=O)O)OCCCCCCCCCC`, the Activity is reported as “Non-toxic”.

For `CCCCCCCCCCC[C@H](CC(=O)N[C@H]1[C@H](OC[C@@H](NC(=O)C[C@@H](CCCCCCCCCCC)OCCCCCCCCCC)C(=O)O)O[C@H](CO)[C@@H](OP(=O)(O)O)[C@@H]1OC(=O)C[C@@H](CCCCCCCCCCC)OC(=O)CCCCCCCCC)OCCCCCCCCCC`, the Activity was “Non-toxic”.

`CCCCCCCCCCC[C@H](CC(=O)N[C@H](CO[C@@H]1O[C@H](CO)[C@@H](OP(=O)(O)O)[C@H](OC(=O)C[C@@H](CCCCCCCCCCC)OCCCCCCCCCC)[C@H]1NC(=O)C[C@@H](CCCCCCCCCCC)OC(=O)CCCCCCCCC)C(=O)O)OCCCCCCCCCC` was tested, and the Activity was “Toxic”.

With `CCCCCCCCCCC[C@H](CC(=O)N[C@H]1[C@H](OC[C@@H](NC(=O)C[C@@H](CCCCCCCCCCC)OC(=O)CCCCCCCCC)C(=O)O)O[C@H](CO)[C@@H](OP(=O)(O)O)[C@@H]1OC(=O)C[C@@H](CCCCCCCCCCC)OCCCCCCCCCC)OCCCCCCCCCC` the Activity was “Toxic”.

In the case of `CCCCCCCCCCC[C@H](CC(=O)N[C@H]1[C@H](OC[C@H](NC(=O)C[C@@H](CCCCCCCCCCC)OC(=O)CCCCCCCCC)C(=O)O)O[C@H](CO)[C@@H](OP(=O)(O)O)[C@@H]1OC(=O)C[C@@H](CCCCCCCCCCC)OC(=O)CCCCCCCCC)OC(=O)CCCCCCCCC`, the Activity is reported as “Toxic”.

`CCCCCCCCCCC[C@H](CC(=O)N[C@H]1[C@H](OC[C@H](NC(=O)C[C@@H](CCCCCCCCCCC)OCCCCCCCCCC)C(=O)O)O[C@H](CO)[C@@H](OP(=O)(O)O)[C@@H]1OC(=O)C[C@@H](CCCCCCCCCCC)OCCCCCCCCCC)OCCCCCCCCCC` was tested, and the Activity was “Toxic”.
